Reference: ChEMBL document CHEMBL4665832, “Benzylidene thiazolidinediones: Synthesis, in vitro investigations of antiproliferative mechanisms and in vivo efficacy determination in combination with Imatinib” (Bioorg Med Chem Lett, 2020)

Key:
NCI-H226 = test: Antiproliferative activity against human NCI-H226 cells assessed as cell growth inhibition; assay type: functional
Procedure, shortened: (§1)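 Cell lines screened for growth inhibition and GI₅₀ derived. Each value is the mean of 3 independent experiments.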

A549 = test: Antiproliferative activity against human A549 cells assessed as cell growth inhibition; assay type: functional; procedure, shortened: as §1
[1] = Cytotoxicity against hepatocytes (unknown origin) assessed as cell growth by MTT assay relative to control; assay type: cell-based, Hepatocyte; parameters: concentration or dose not given beside the values
MCF7 = test: Antiproliferative activity against human MCF7 cells assessed as cell growth inhibition; assay type: functional; procedure, shortened: as §1
[2] = Antiproliferative activity against human GURAV cells assessed as cell growth inhibition; assay type: functional; procedure, shortened: as §1
PC-3 = test: Antiproliferative activity against human PC-3 cells assessed as cell growth inhibition; assay type: functional; procedure, shortened: as §1
K562 = test: Antiproliferative activity against human K562 cells assessed as cell growth inhibition; assay type: functional; procedure, shortened: as §1
KB = test: Antiproliferative activity against human KB cells assessed as cell growth inhibition; assay type: functional; procedure, shortened: as §1
HOP-62 = test: Antiproliferative activity against human HOP-62 cells assessed as cell growth inhibition; assay type: functional; procedure, shortened: as §1

Row | Structure (SMILES) | GI50 (NCI-H226) [µM] | GI50 (A549) [µM] | viability [1] [%] | GI50 (MCF7) [µM] | GI50 [2] [µM] | GI50 (PC-3) [µM] | GI50 (K562) [µM] | GI50 (KB) [µM] | GI50 (HOP-62) [µM]
1 | O=C1NC(=O)/C(=C/c2ccc(OCC(=O)N3c4ccccc4Sc4ccccc43)cc2)S1 | 82.1 | > 100 | > 70 |  |  |  |  |  | 
2 | O=C(COc1ccc(/C=C2\SC(=O)NC2=O)cc1)Nc1ccc(Br)cc1 |  |  | > 70 | 55.1 | 54.4 | 86.6 | 23.4 | 32.1 | 45.4
3 | O=C(COc1ccc(/C=C2\SC(=O)NC2=O)cc1)Nc1c(F)cc(Br)cc1F |  |  | > 70 | 57.3 | 64.1 | > 100 | 23.1 | > 100 | 75.2
4 | Cc1cccc(NC(=O)COc2ccc(/C=C3\SC(=O)NC3=O)cc2)n1 |  |  | > 70 | 28.3 | 60.9 | 58.3 | 10.7 | 75 | 81.4
5 | Cc1ccc(NC(=O)COc2ccc(/C=C3\SC(=O)NC3=O)cc2)cc1Cl |  |  | > 70 | 61.8 | 71.4 | > 100 | 19.6 | 99.6 | > 100
6 | Cc1cc(Br)ccc1NC(=O)COc1ccc(/C=C2\SC(=O)NC2=O)cc1 |  |  | > 70 | 66.8 | 69.7 | > 100 | 20.7 | > 100 | > 100
7 | O=C(COc1ccc(/C=C2\SC(=O)NC2=O)cc1)Nc1cccc([N+](=O)[O-])c1 |  |  | > 70 | 58.5 | 71.5 | > 100 | 20.5 | > 100 | > 100
8 | Cc1cnc(NC(=O)COc2ccc(/C=C3\SC(=O)NC3=O)cc2)s1 | 57.8 | 88.7 | > 70 |  |  |  |  |  | 
9 | O=C(COc1ccc(/C=C2\SC(=O)NC2=O)cc1)Nc1ccc(C(F)(F)F)cc1Cl |  |  | > 70 | 67.4 | 99.3 | > 100 | 16.3 | 78.6 | > 100
10 | O=C(COc1ccc(/C=C2\SC(=O)NC2=O)cc1)Nc1ccccn1 |  |  | > 70 |  |  |  |  |  | 
11 | O=C1NC(=O)/C(=C/c2ccc(OCC(=O)N3C(=O)c4ccccc4S3(=O)=O)cc2)S1 |  |  | > 70 |  |  |  |  |  | 
12 | CCCCC1=NC2(CCCC2)C(=O)N1NC(=O)COc1ccc(/C=C2\SC(=O)NC2=O)cc1 |  |  | > 70 |  |  |  |  |  | 
13 | Cc1cccc2sc(NC(=O)COc3ccc(/C=C4\SC(=O)NC4=O)cc3)nc12 |  |  | > 70 | 61.2 | 58.7 | > 100 | 45.8 | > 100 | > 100
